{"data": "Results from different studies", "ABHD6": "Monoacylglycerol lipase ABHD6 (ABHD6, Homo sapiens, UniProt Q9BV23)", "DRD4": "D(4) dopamine receptor (DRD4, Homo sapiens, UniProt P21917)", "note": "Compare with care: the assays were run in different laboratories."}
{"Compound": "CN(Cc1ccc(NC(=O)C2=Cc3cc(-c4ccc(OCCCF)cc4)ccc3CCC2)cc1)C1CCOCC1", "target": "5-hydroxytryptamine receptor 5A (HTR5A, Homo sapiens, UniProt P47898)", "test": "ligand displacement, radioligand", "measurement": "Ki", "result": "5010 nM"}
{"Compound": "CNC(=O)c1cccc(-c2ccc(O[C@H]3O[C@H](CO)[C@@H](O)[C@H](O)[C@@H]3O)cc2)c1", "target": "Type 1 fimbrin D-mannose specific adhesin, N-terminal domain (fimH, Escherichia coli K-12, UniProt P08191)", "test": "binding, BLI", "measurement": "Kd", "result": "0.01 nM"}
{"Compound": "CN(C(=O)Oc1nsnc1N1CCCCC1)c1cccc([N+](=O)[O-])c1", "target": "ABHD6", "test": "enzyme activity, inhibitor, fluorescence", "conditions": "lysate", "measurement": "IC50", "result": "1200 nM"}
{"Compound": "CCCCOc1ccc(C(=O)CCN2CCCCC2)cc1", "target": "DRD4", "test": "ligand displacement, radioligand", "measurement": "IC50", "result": "4100 nM"}
{"Compound": "CC(=O)N[C@@H](CO)C(=O)N[C@@H](Cc1ccccc1)C(=O)N[C@@H](CCC(=O)O)C(=O)N[C@@H](Cc1ccccc1)C(=O)N1CCC[C@H]1C(=O)N1CCC[C@H]1C(=O)N1CCC[C@H]1C(=O)N1CCC[C@H]1C(=O)N[C@H](C(=O)N[C@@H](CCC(=O)O)C(=O)N[C@@H](CC(=O)O)C(=O)N[C@@H](CCC(=O)O)C(=O)N[C@@H](CC(C)C)C(N)=O)[C@@H](C)O", "target": "Vasodilator-stimulated phosphoprotein (VASP, Homo sapiens, UniProt P50552)", "test": "binding, fluorescence", "measurement": "Kd", "result": "19000 nM"}
{"Compound": "OC(c1ccc(F)cc1)C(F)(F)CCN1CCC(O)(c2ccc(Cl)cc2)CC1 (racemic)", "target": "DRD4", "test": "cell-free assay, radioligand", "measurement": "Ki", "result": "51.6 nM"}
{"Compound": "Cc1ccc(N(C)C(=O)Oc2nsnc2N2CCCCC2)cc1", "target": "ABHD6", "test": "enzyme activity, inhibitor, fluorescence", "conditions": "lysate", "measurement": "IC50", "result": "150 nM"}
{"Compound": "O=C(COc1ccc2cc(C(=O)Nc3ccccc3)ccc2c1)NCc1ccc(OP(=O)(O)O)c(OP(=O)(O)O)c1", "target": "Signal transducer and activator of transcription 6, SH2 (Homo sapiens, UniProt P42226)", "test": "ligand displacement, FP", "measurement": "Ki", "result": "3470 nM"}
{"Compound": "CN(C(=O)Oc1nsnc1N1CCCCC1)C1CCCCCCC1", "target": "ABHD6", "test": "enzyme activity, inhibitor, fluorescence", "conditions": "lysate", "measurement": "IC50", "result": "72 nM"}
{"Compound": "Cc1ccc(Cc2ccc3c(c2)CN(C(=O)[C@@H](N)Cc2c(C)cc(O)cc2C)CC3)cc1", "target": "Mu-type opioid receptor (Oprm1, Rattus norvegicus, UniProt P33535)", "test": "ligand displacement, radioligand", "conditions": "cell membranes", "measurement": "Ki", "result": "114 nM"}
{"Compound": "CN(C(=O)Oc1nsnc1N1CCCCC1)c1ccc([N+](=O)[O-])cc1", "target": "ABHD6", "test": "enzyme activity, inhibitor, fluorescence", "conditions": "lysate", "measurement": "IC50", "result": "1250 nM"}
{"Compound": "COc1cc(C(=O)N2CC[C@@H](O)[C@@H](N)C2)cc2nc(-c3cc4ccccc4n3CC3CC3)n(C)c12", "target": "Nuclear receptor subfamily 1 group I member 2 (NR1I2, Homo sapiens, UniProt O75469)", "test": "reporter gene, agonist, luciferase", "measurement": "EC50", "result": "> 50100 nM"}
